Reference: the EternaBench riboswitch data

System: MS2 coat protein
Assay: apparent Kd, MS2 coat protein; higher = weaker binding; RNA-MaP array; FMN 200 µM where present
Method in brief: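 Green signal from SNAP-549-labelled MS2 coat protein was normalised to red-channel RNA signal and to the median Fmax of control clusters. The protein was titrated from 0.7 or 1.5 nM, doubling to 3 µM, without and then with constant ligand, over designs transcribed by stalled E. coli RNA polymerase on Illumina sequencing-chip clusters, in 100 mM Tris-HCl pH 7.5, 80 mM KCl, 4 mM MgCl2, BSA, DTT, yeast tRNA and Tween-20. The apparent Kd is the median of filtered per-cluster binding-curve fits.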

[1] = designed as: OFF switch for flavin mononucleotide, no ligand
[2] = ligand present: flavin mononucleotide, designed as: OFF switch for flavin mononucleotide
[3] = designed as: ON switch for flavin mononucleotide, no ligand
[4] = ligand present: flavin mononucleotide, designed as: ON switch for flavin mononucleotide

Sequence | apparent Kd [1] [nM] | apparent Kd [2] [nM] | apparent Kd [3] [nM] | apparent Kd [4] [nM]
AAAUUUAACGAAGGAUAUACUAACAUGAGGAUCACCCAUGUGUGCUUUGUGUUGCUGAAAUUCGGGUAGAAGGUCGUAUACAUA | 82.8 | 118 | – | –
GGUACUCAAAGAGUACCAAUACGAACAUGAGGAUCACCCAUGUAGGAUAUGCUACUCAAAGAGUAGCAGAAGGACGUGUGCCUU | 21.4 | 42.4 | – | –
GUCAGCUCGUGAGGAUAUACAACACUGCAUCGGCAGUGUAUUAAGAUCACAUGAGGAUCACCCAUGUAGAAGGCACGAGCUGAU | 13 | 246 | – | –
AGGAGACAUGAGGAUCACCCAUGUGCGAGGUGAAGAGGAUAUAGAAGAAGAAGAAAGAAACUAGAAGGCUUAAAAA | – | – | 220 | 244
CGCAAGUAUACAUGAGGAUCACCCAUGUCAGAAAGGGUAAUCAGAAGGUACUAUUAGAGAUAGAGUAAGGAUAUGAAAUUUGUG | – | – | 399 | 110
AUGUACCUAGGAUAUACAUGAGGAUCACCCAUGUAGCUUCACGUGGUAGGAUCCUUUGGUAGAAGGAGGAUCUU | 37.3 | 68.2 | – | –
AAAUUGCUAGAGGAUAUCGGAUAGGAUUUAUUGCGAGAAGGCUGGACAUGAGGAUCACCCAUGUUCUGUUGGGA | 23.9 | 36.6 | – | –
ACAAGAUCAGGAUAUACAUGAGGAUCACCCAUGUAUAUAAAAAAAAAACUUUCUUCAUGUAGAAGGGAUCUUGU | 17.4 | 46 | – | –
AAAAAGCGAGGAUAUACAUGAGGAUCACCCAUGUCAAACGGUAAGACCGCAGGAAAAAGUAGAAGGCGCAAAAA | 61.5 | 98.5 | – | –
UCUAAUUAGUGAGGAUAUACAUAAUUUAUUACUGUAGAAGGCACAAACCUCAAGACAUGAGGAUCACCCAUGUGGUAUUUAGAU | 158 | 362 | – | –
AGACCGCUACGCCGGUUUCACGCACAGGAUAUGCGGUUACAUGAGGAUCACCCAUGUGGCCAUGUGUAGAAGGGUGGUUCGUGC | – | – | 37 | 30.1
UUAUGUCGCGUAGGAUAUCACUAGAGUUGUAAUUUAAUUGUAAUUUCGAUGUGAGAAGGACGUACACAUGAGGAUCACCCAUGU | 19.5 | 16.3 | – | –
GCGAGUAAAGCAGGAUAUCUAUUGUCUCUGUAACAUGAGGAUCACCCAUGUAGAGAAGGGCUUAGUCAUACAAUUCGAACUCGC | 7.86 | 7.32 | – | –
UGAUAGGACAGAGGAUAUACCGAUAGGAGAUACUAUCGACUAUUCCUCACAUGAGGAUCACCCAUGUAGAAGGCUGUCCUAUCU | 15.5 | 60.2 | – | –
ACUUAUGAAGGAUAUACUAGCGACAUGCACUCAACACGCGCACAUGAGGAUCACCCAUGUAGAAGGUCAAACAU | 25.8 | 23.1 | – | –
AAAAAACAUGAGGAUCACCCAUGUAAAAAAAUGGGAGGAUAUACAAAAACAAAAAAAAAAGUAGAAGGCCUGAAAA | – | – | 387 | 63.8
GUAAUUAAGAGAGGAUAUUGACAUGAGGAUCACCCAUGUAUUUGGGAGUGUUUACUGAAUUCUUACGAGAAGGCUUUUAAAUAC | 89.2 | 178 | – | –
ACAUGAUAUGUAGGAUAUCACAACUUGUGUUAUAAAAUUGUAAUUUAGGAUUGAGAAGGACAUUUACAUGAGGAUCACCCAUGU | 17.6 | 13.3 | – | –
AAUAAACUCACAGGAUAUAGCAUAGGUCGCGUGAACUUACAGACGACUAUGCUAGAAGGGUGACCACAUGAGGAUCACCCAUGU | – | – | 880 | 186
CUCACAAGAGGAUAUUAAUAGCUUAACAUGAGGAUCACCCAUGUCCUUUUCUCGGGAUUUUGAGAAGGCUUGUGUG | 341 | 189 | – | –
CUGGGAUCAGUAGGAUAUGCCGGACAUGAGGAUCACCCAUGUAAGGCGUGCUUCCCUCACGUGCGGCAGAAGGGCUGCGUCACU | 43.4 | 40 | – | –
CUUAUUUGAGGAUAUACGUCACCGUCUUCAUGAGUUCAAAUACAUGAGGAUCACCCAUGUAGAAGGCAAUUACU | 25.8 | 39.4 | – | –
GCCAUCGCAUGAGGAUAUGGCACCGUUUCGGUGCCAGAAGGCAUGUCAUAAGACAUGAGGAUCACCCAUGUGAAUAAGAUGGCA | – | – | 360 | 38.5
GGUUGUCAUAGUCAUCCUUUCCGUACAUGAGGAUCACCCAUGUAGGAUAUGCUACUCACAGUGUAGCAGAAGGGCGUGUGUCUU | 16.6 | 17.6 | – | –
GUAGCAUUAAUAGGAUAUUCAUACCGGAAACGGACAUGAGGAUCACCCAUGUGGCGAAAGCCUUGGGAGAAGGUAAUAUGCUAC | – | – | 821 | 240
GUCAGCUCGUGAGGAUAUACAUGUGCUGGAAACAGCAUUAAAUUUUUCACAUGAGGAUCACCCAUGUAGAAGGCACGAGCUGAU | 17.3 | 39.1 | – | –
ACUACGAUAGCGAUAUGAUCGAGAGAUCAUGUCGCUAUUUUUAGAAGGACAUGAGGAUCACCCAUGUAGGAUAUGGGACGUGGA | – | – | 70.4 | 27.1
CCGGAUAUGCAGGAUAUCGUAUCGGAUACGAUACGAGAAGGGUAUACAUGAGGAUCACCCAUGUGCCUUACCGG | 19.3 | 20 | – | –

Sequence | apparent Kd [1] [nM] | apparent Kd [2] [nM] | apparent Kd [3] [nM] | apparent Kd [4] [nM]
GGCUGGUGACAGCAUCCAUCAAAACAUGAGGAUCACCCAUGUAGAAGGCUGUACGGUUACCGUACAGAGGAUAUACAAUGAUGG | 6.96 | 9.46 | – | –
GUAGCAUUCUGAGGAUAUUCAUACCGGAAACGGACAUGAGGAUCACCCAUGUGGCGAAAGCCUAGGGAGAAGGCAGUAUGCUAC | – | – | 56.6 | 13.8
UCCUGACAUGAGGAUCACCCAUGUUAGGAUAUGGCUUAGGGCGCGUCUGUGUGUUGGGUUAGAAGGGAUGUGGG | 17.6 | 16.8 | – | –
AUGCUAGUGUGAGGAUAUUAACAUGAGGAUCACCCAUGUUGGAAGAUCAUGACGAUCACGCAUGAUAAGAAGGUACAUUAGCAU | 40.8 | 94.9 | – | –
GGAAAGUGAGGAUAUGCAUAACAAAUACAAAGAGAAACAAAGCAGAAGGCACAUGAGGAUCACCCAUGUAAACA | 24.9 | 25 | – | –
UUUUGACAUGAGGAUCACCCAUGUCAGGAUAUAGUAGGACAAAUAAAUAAAAGUUCUACUAGAAGGGAUAUGGA | 23.2 | 37.5 | – | –
GUAGAGUAAGGAUAUAGAGAAUAGGAUAGAAUGGUUAGAAUCUAGAAGGUACAUGAGGAUCACCCAUGUAAUGU | 21.9 | 19.8 | – | –
ACGACGAAAGUCGAACGAUGUAGCAGAAGGACAUGAGGAUCACCCAUGUCAGCUGUAAAAGCCAUGUAGGAUAUGCUACAUCGA | 3.51 | 4.4 | – | –
UGUUGUUCAGGAUAUGAUGUAUAAUACAUGAGGAUCACCCAUGUGGGUCCUGAUUUGGCGUCAGAAGGGAAUGUUG | 88.3 | 146 | – | –
CGUAUGUCAGGAUAUGCGUAAACCGGUCAGGGCGAGCGGCAGCAGAAGGGACAUGAGGAUCACCCAUGUUCGGG | 46.7 | 46.6 | – | –
UUACUCAUGUAAGGAUAUGCAGCCGUUUCGGUUGCAGAAGGUACUAUAAUACAUGAGGAUCACCCAUGUCUUUUUAAUUUAGAC | – | – | 78.4 | 39.6
GGUACCAUCACAGGAUAUGCUUUUCUUUGGGAAGCAGAAGGGUGUAACAUGAGGAUCACCCAUGUGGUGCCAGGGCGUGAGCCC | – | – | 182 | 14.7
GGUGAGUGAGGAUAUCCAGGUCCUGACAUGAGGAUCACCCAUGUAUACGUCACGUGCGGAGGAGAAGGCACAAUAA | 91.1 | 297 | – | –
UAGCAUUGCCUUUGGUAGUGCCUUACAUGAGGAUCACCCAUGUAGGAUAUGGUAGGCUUUGCUUACCAGAAGGACAUGGUAAUU | 52.9 | 259 | – | –
GGAAUAUUUACAGGAUAUGUUUUGUUAAGUCGAGCAGAAGGGUAGAUGUCUUACACGGUUUGUUACAUGAGGAUCACCCAUGUU | – | – | 114 | 35.1
ACAUAGUGAGGAUAUGCUGCUCGUCACUUGCGUGAUGAGUAGCAGAAGGCACAUGAGGAUCACCCAUGUAAAAA | 40.5 | 55 | – | –
AAACACGGACAUGAGGAUCACCCAUGUGGCGAAAGCCUUGGGAGAAGGCCGAUUGCAAAGCAAUCGGAGGAUAUUCAUACCGUG | – | – | 1250 | 57
CGUUUGUGGCAACUAUCCUCACAUGAGGAUCACCCAUGUAGGGAGGAUAUGCAUUUAAAGAAGUGGCAGAAGGCCCUACACGAA | 101 | 89.5 | – | –
UUACAUACAAAGGUACAUGAGGAUCACCCAUGUUUGUUGGGAAGAAGGGUAACAGUACUACAUAUAUAGGAUAUUUCACAAAUA | – | – | 122 | 86.6
UGGUCAUGAUCAGGAUAUUAACAUGGGCUACAUUAAGAAGGGAUAGUGAGAUGCGAACUGAACGACAUGAGGAUCACCCAUGUA | – | – | 51.9 | 35.8
CUGAGCUGAGGAUAUACAUGAGGAUCACCCAUGUGGGCCUGCGAGGUUACUUGCACAUGUAGAAGGCAGUUCGG | 136 | 17.2 | – | –
GGUUGGCGAGGAUAUACAUGAGGAUCACCCAUGUGGUCCUGUGGCUGGUAAAACCUUUGUAGAAGGCGCGGGUC | 215 | 240 | – | –
CAUAGGCGAGGAUAUACAUGAGGAUCACCCAUGUAAGGAAACCUGGCAGACUCAGAAUGUAGAAGGCGCACUGA | 21.6 | 41 | – | –
CUUUUGUGAGGAUAUCAGUAGUAAUUAAAUAAAAUUACUACUGAGAAGGCACAUGAGGAUCACCCAUGUUCCUC | 41.3 | 338 | – | –
UUACCUCAUGAGAAGGCGAUCAUGAAACAUGAUCGAGGAUAUCAUGUAAACAUGAGGAUCACCCAUGUAUGGGUAUUAUGGUAG | – | – | 198 | 56.8
CGCAACAUACAGAAGGAGUAAAUUAGAAGUGUACUAGGAUAUGUUUACAUGAGGAUCACCCAUGUCGAUUGGGUUUUAGUUGCG | 489 | 251 | – | –
AUCAGCUCGUCAGGAUAUACGUCACUGCGUCAGCAGUGUGGUCAGAUCACAUGAGGAUCACCCAUGUAGAAGGGACGAGCUGAU | 28.6 | 549 | – | –
